“And” between values parts separate entries of the source, which are not always exact repeats. Equal entries are not always repeated.
Tests used:
Fibroblast = assay: Multiplex assay against human fibroblast; assay type: toxicity, cell-based; details: number of replicates 2
How it was run: (§1)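 Imaging took place on a CQ1 microscope at 37°C and 5% CO2 once compound had been added to live cells stained at seeding with Hoechst33342, BioTracker Green Microtubule Cytoskeleton Dye, MitoTracker Red and Annexin V Alexa Fluor 680. CellPathfinder machine-learning gating classed cells as Hoechst high-intensity objects or normal cells, classed normal cells as having healthy, pyknosed or fragmented nuclei, and classed pyknosed cells as mitotic or apoptotic. Tubulin, mitochondrial-mass and membrane-permeability phenotypes are per cents of the healthy-nucleus cells.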

HEK-293T = assay: Multiplex assay against HEK293T; assay type: toxicity, cell-based; details: human, number of replicates 2; how it was run: as §1
[1] = 12 h, 1 µM, compound concentration 1 uM
[2] = 12 h, 10 µM, compound concentration 10 uM
[3] = 24 h, 1 µM, compound concentration 1 uM
[4] = 24 h, 10 µM, compound concentration 10 uM
[5] = 48 h, 1 µM, compound concentration 1 uM
[6] = 48 h, 10 µM, compound concentration 10 uM

Structure (SMILES): CN1CCN(C(=O)Cc2ccc(N/C(=C3\C(=O)Nc4cc(Cl)ccc43)c3ccccc3)cc2)CC1
- Population Apoptotic (%) (Fibroblast; [1]): 43% and 30%
- Population Fragmented Nuclei (%) (Fibroblast; [1]): 9% and 8%
- Population Healthy Nuclei (%) (Fibroblast; [1]): 69%
- Population Hoechst High Intensity Objects (%) (Fibroblast; [1]): 0%
- Population Membrane Permeable-Phenotype (%) (Fibroblast; [1]): 5% and 7%
- Population Mitochondria Different-Phenotype (%) (Fibroblast; [1]): 0% and 1%
- Population Mitotic Cells (%) (Fibroblast; [1]): 56% and 69%
- Population Normal (%) (Fibroblast; [1]): 100%
- Population Pyknosed Nuclei (%) (Fibroblast; [1]): 20% and 21%
- Population Tubulin-Different-Phenotype (%) (Fibroblast; [1]): 8% and 15%
- Total Cell Count (Fibroblast; [1]): 178 and 179
- Population Apoptotic (%) (Fibroblast; [2]): 51% and 36%
- Population Fragmented Nuclei (%) (Fibroblast; [2]): 12% and 11%
- Population Healthy Nuclei (%) (Fibroblast; [2]): 74% and 67%
- Population Hoechst High Intensity Objects (%) (Fibroblast; [2]): 0%
- Population Membrane Permeable-Phenotype (%) (Fibroblast; [2]): 7% and 5%
- Population Mitochondria Different-Phenotype (%) (Fibroblast; [2]): 2%
- Population Mitotic Cells (%) (Fibroblast; [2]): 48% and 63%
- Population Normal (%) (Fibroblast; [2]): 100%
- Population Pyknosed Nuclei (%) (Fibroblast; [2]): 12% and 21%
- Population Tubulin-Different-Phenotype (%) (Fibroblast; [2]): 34% and 26%
- Total Cell Count (Fibroblast; [2]): 240 and 203
- Population Apoptotic (%) (Fibroblast; [3]): 43% and 52%
- Population Fragmented Nuclei (%) (Fibroblast; [3]): 7% and 12%
- Population Healthy Nuclei (%) (Fibroblast; [3]): 72% and 68%
- Population Hoechst High Intensity Objects (%) (Fibroblast; [3]): 0%
- Population Membrane Permeable-Phenotype (%) (Fibroblast; [3]): 5%
- Population Mitochondria Different-Phenotype (%) (Fibroblast; [3]): 0% and 2%
- Population Mitotic Cells (%) (Fibroblast; [3]): 56% and 47%
- Population Normal (%) (Fibroblast; [3]): 100%
- Population Pyknosed Nuclei (%) (Fibroblast; [3]): 20% and 19%
- Population Tubulin-Different-Phenotype (%) (Fibroblast; [3]): 12% and 10%
- Total Cell Count (Fibroblast; [3]): 193 and 174
- Population Apoptotic (%) (Fibroblast; [4]): 51% and 56%
- Population Fragmented Nuclei (%) (Fibroblast; [4]): 12% and 17%
- Population Healthy Nuclei (%) (Fibroblast; [4]): 74% and 67%
- Population Hoechst High Intensity Objects (%) (Fibroblast; [4]): 0%
- Population Membrane Permeable-Phenotype (%) (Fibroblast; [4]): 2%
- Population Mitochondria Different-Phenotype (%) (Fibroblast; [4]): 5% and 8%
- Population Mitotic Cells (%) (Fibroblast; [4]): 48% and 43%
- Population Normal (%) (Fibroblast; [4]): 100% and 99%
- Population Pyknosed Nuclei (%) (Fibroblast; [4]): 12% and 14%
- Population Tubulin-Different-Phenotype (%) (Fibroblast; [4]): 35% and 28%
- Total Cell Count (Fibroblast; [4]): 232 and 216
- Population Apoptotic (%) (Fibroblast; [5]): 64% and 72%
- Population Fragmented Nuclei (%) (Fibroblast; [5]): 12% and 16%
- Population Healthy Nuclei (%) (Fibroblast; [5]): 75% and 68%
- Population Hoechst High Intensity Objects (%) (Fibroblast; [5]): 0%
- Population Membrane Permeable-Phenotype (%) (Fibroblast; [5]): 5% and 3%
- Population Mitochondria Different-Phenotype (%) (Fibroblast; [5]): 0%
- Population Mitotic Cells (%) (Fibroblast; [5]): 36% and 27%
- Population Normal (%) (Fibroblast; [5]): 100%
- Population Pyknosed Nuclei (%) (Fibroblast; [5]): 12% and 15%
- Population Tubulin-Different-Phenotype (%) (Fibroblast; [5]): 9% and 5%
- Total Cell Count (Fibroblast; [5]): 200 and 186
- Population Apoptotic (%) (Fibroblast; [6]): 65% and 75%
- Population Fragmented Nuclei (%) (Fibroblast; [6]): 11% and 17%
- Population Healthy Nuclei (%) (Fibroblast; [6]): 76% and 65%
- Population Hoechst High Intensity Objects (%) (Fibroblast; [6]): 0%
- Population Membrane Permeable-Phenotype (%) (Fibroblast; [6]): 3% and 1%
- Population Mitochondria Different-Phenotype (%) (Fibroblast; [6]): 4% and 5%
- Population Mitotic Cells (%) (Fibroblast; [6]): 34% and 25%
- Population Normal (%) (Fibroblast; [6]): 100%
- Population Pyknosed Nuclei (%) (Fibroblast; [6]): 12% and 16%
- Population Tubulin-Different-Phenotype (%) (Fibroblast; [6]): 37% and 25%
- Total Cell Count (Fibroblast; [6]): 213 and 212
- Population Apoptotic (%) (HEK-293T; [1]): 28% and 39%
- Population Fragmented Nuclei (%) (HEK-293T; [1]): 2% and 3%
- Population Healthy Nuclei (%) (HEK-293T; [1]): 86% and 84%
- Population Hoechst High Intensity Objects (%) (HEK-293T; [1]): 5%
- Population Membrane Permeable-Phenotype (%) (HEK-293T; [1]): 2% and 4%
- Population Mitochondria Different-Phenotype (%) (HEK-293T; [1]): 10% and 16%
- Population Mitotic Cells (%) (HEK-293T; [1]): 71% and 60%
- Population Normal (%) (HEK-293T; [1]): 94%
- Population Pyknosed Nuclei (%) (HEK-293T; [1]): 11% and 12%
- Population Tubulin-Different-Phenotype (%) (HEK-293T; [1]): 45% and 47%
- Total Cell Count (HEK-293T; [1]): 870 and 527
- Population Apoptotic (%) (HEK-293T; [2]): 40% and 34%
- Population Fragmented Nuclei (%) (HEK-293T; [2]): 1%
- Population Healthy Nuclei (%) (HEK-293T; [2]): 86% and 81%
- Population Hoechst High Intensity Objects (%) (HEK-293T; [2]): 3% and 5%
- Population Membrane Permeable-Phenotype (%) (HEK-293T; [2]): 4% and 6%
- Population Mitochondria Different-Phenotype (%) (HEK-293T; [2]): 22% and 18%
- Population Mitotic Cells (%) (HEK-293T; [2]): 60% and 65%
- Population Normal (%) (HEK-293T; [2]): 96% and 94%
- Population Pyknosed Nuclei (%) (HEK-293T; [2]): 11% and 16%
- Population Tubulin-Different-Phenotype (%) (HEK-293T; [2]): 67% and 69%
- Total Cell Count (HEK-293T; [2]): 702 and 579
- Population Apoptotic (%) (HEK-293T; [3]): 29% and 31%
- Population Fragmented Nuclei (%) (HEK-293T; [3]): 4%
- Population Healthy Nuclei (%) (HEK-293T; [3]): 87%
- Population Hoechst High Intensity Objects (%) (HEK-293T; [3]): 9% and 5%

Reference: ChEMBL document CHEMBL5303300, “EUbOPEN Chemogenomics Library - Multiplex” (2023)
